Here are results for 5 molecules from ChEMBL document CHEMBL1781963, “Discovery of novel hepatoselective HMG-CoA reductase inhibitors for treating hypercholesterolemia: a bench-to-bedside case study on tissue selective drug distribution” (Bioorg Med Chem Lett, 2011).

Data set [1] has as its target T1, OATP1B3 (Homo sapiens, UniProt Q9NPD5).
T1 sequence (Q9NPD5 whole entry): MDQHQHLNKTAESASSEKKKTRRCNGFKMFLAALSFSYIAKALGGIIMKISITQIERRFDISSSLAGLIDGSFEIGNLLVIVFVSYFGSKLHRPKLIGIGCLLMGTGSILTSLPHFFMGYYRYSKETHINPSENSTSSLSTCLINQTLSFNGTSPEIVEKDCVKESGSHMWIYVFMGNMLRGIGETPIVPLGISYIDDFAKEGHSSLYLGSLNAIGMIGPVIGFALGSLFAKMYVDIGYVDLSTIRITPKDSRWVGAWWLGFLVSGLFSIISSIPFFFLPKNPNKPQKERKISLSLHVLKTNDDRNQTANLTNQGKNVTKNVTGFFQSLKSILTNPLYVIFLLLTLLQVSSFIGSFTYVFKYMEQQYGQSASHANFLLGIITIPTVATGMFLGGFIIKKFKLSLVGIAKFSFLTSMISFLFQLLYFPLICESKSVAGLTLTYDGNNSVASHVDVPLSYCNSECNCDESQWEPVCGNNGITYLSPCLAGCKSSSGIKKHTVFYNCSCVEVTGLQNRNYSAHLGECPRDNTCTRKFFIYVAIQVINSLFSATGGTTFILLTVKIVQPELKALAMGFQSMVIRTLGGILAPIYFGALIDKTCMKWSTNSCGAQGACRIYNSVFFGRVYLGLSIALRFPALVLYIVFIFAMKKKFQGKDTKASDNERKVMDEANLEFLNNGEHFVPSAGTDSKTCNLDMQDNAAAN
As to the kind of experiment: Drug uptake by human hepatic OATP1B3 transporter expressed in HEK293 cells at 10 uM relative to wild-type HEK293 cells. In kind it is ADME, cell-based. The conditions noted are these: HEK293 cells expressing OATP1B3, read-out: FC. In short, it runs like this:
(§1)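 Individual hepatic OATP transporters were over-expressed in CHO or HEK293 cells: rat rOatp1a1, rOatp1a4 and rOatp1b2, and human hOATP1B1, hOATP1B3 and hOATP2B1. Substrate uptake is expressed as fold difference relative to the wild-type parental line. Rosuvastatin/pravastatin served as positive control and midazolam as negative control in each assay.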

Data set [2] is described as follows: Lipophilicity, log D of the compound at pH 7.4 by shake flask method. The class given is physicochemical. The conditions noted are these: buffer. The essentials: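 Log D at pH 7.4 by shake flask.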
Data set [3] is described as follows: Fraction unbound in human plasma at 0.5 ug/ml. The class given is ADME, cell-free. The essentials:
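Unbound fraction in rat, dog or human plasma, measured at a drug concentration of 0.5 μg/mL.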

Data set [4] has as its system Hepatocyte. As to the kind of experiment: Drug uptake in sandwich-cultured human hepatocytes assessed per mg of protein at 1 uM. In kind it is ADME, cell-based. The essentials:
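Rat or human hepatocytes were cultured in sandwich configuration with a Matrigel overlay and compound uptake was measured. Active uptake was assessed by inhibition with the pan-OATP inhibitor rifamycin SV. Rosuvastatin/pravastatin served as positive control and midazolam as negative control.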

Data set [5] deals with T2, OATP1A4 (Rattus norvegicus, UniProt O35913).
T2 sequence (O35913 whole entry): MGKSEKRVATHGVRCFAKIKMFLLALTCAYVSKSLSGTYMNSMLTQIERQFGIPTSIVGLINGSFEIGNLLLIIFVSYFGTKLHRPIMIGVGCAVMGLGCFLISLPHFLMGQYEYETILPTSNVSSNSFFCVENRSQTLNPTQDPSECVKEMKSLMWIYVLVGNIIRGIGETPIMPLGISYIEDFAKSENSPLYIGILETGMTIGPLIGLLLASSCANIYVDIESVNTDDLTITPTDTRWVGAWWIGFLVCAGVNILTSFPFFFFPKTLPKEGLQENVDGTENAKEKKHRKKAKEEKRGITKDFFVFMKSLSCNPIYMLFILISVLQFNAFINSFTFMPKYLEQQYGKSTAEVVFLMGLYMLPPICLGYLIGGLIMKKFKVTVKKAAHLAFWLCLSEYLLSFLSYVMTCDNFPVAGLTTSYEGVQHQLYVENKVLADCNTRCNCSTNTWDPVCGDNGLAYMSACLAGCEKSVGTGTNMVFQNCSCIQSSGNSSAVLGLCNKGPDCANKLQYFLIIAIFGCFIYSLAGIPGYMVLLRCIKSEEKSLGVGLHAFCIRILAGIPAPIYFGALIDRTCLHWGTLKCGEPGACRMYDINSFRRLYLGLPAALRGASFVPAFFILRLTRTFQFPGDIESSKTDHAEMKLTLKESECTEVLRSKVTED
Briefly: Drug uptake by rat hepatic OATP1A4 transporters expressed in CHO cells at 10 uM relative to wild type CHO cells. The conditions noted are these: CHO cells expressing rat OATP1A4, read-out: FC. In kind it is ADME, cell-based. The essentials: as §1

The target of data set [6] is T1, OATP1B3. As to the kind of experiment: Drug uptake by human hepatic OATP1B3 transporter expressed in HEK293 cells at 1 uM relative to wild-type HEK293 cells. In kind it is ADME, cell-based. The conditions noted are these: HEK293 cells expressing human OATP1B3, read-out: FC. The essentials:
as §1

In data set [7] the test system is L6. Briefly: Selectivity ratio of IC50 for cholesterol synthesis in rat L6 cells to IC50 for cholesterol synthesis in rat hepatocytes.
The target of data set [8] is T3, OATP1B2 (Rattus norvegicus, UniProt Q9QZX8).
T3 sequence (Q9QZX8 whole entry): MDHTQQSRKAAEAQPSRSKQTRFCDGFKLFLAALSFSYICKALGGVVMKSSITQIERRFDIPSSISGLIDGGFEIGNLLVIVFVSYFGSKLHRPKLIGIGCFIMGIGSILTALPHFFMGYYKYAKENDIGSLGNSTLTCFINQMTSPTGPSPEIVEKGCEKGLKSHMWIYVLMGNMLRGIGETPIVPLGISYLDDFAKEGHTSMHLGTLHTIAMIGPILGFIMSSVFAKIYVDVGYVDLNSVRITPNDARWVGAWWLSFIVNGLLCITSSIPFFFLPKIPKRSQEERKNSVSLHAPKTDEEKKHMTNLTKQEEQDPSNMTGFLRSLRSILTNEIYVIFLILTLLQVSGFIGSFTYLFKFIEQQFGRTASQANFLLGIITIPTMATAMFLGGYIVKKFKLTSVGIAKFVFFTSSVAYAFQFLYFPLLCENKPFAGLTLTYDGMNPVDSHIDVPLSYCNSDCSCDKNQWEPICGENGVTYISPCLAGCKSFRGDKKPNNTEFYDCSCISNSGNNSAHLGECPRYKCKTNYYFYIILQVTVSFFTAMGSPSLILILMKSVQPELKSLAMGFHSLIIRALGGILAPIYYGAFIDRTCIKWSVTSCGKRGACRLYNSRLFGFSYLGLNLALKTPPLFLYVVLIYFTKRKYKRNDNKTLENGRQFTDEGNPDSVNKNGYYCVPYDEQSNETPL
Briefly: Drug uptake by rat hepatic OATP1B2 transporters expressed in CHO cells at 10 uM relative to wild type CHO cells. In kind it is ADME, cell-based. The conditions noted are these: CHO cells expressing rat OATP1B2, read-out: FC. In short, it runs like this: as §1

For the molecule `CC(C)c1nc(N(C)S(C)(=O)=O)nc(-c2ccc(F)cc2)c1/C=C/[C@@H](O)C[C@@H](O)CC(=O)O` [ROSUVASTATIN], the uptake ratio at 10 µM worked out at 11.1 in data set [1] and 17.3 in data set [5]. In addition, in data set [2], the log distribution coefficient (logD) amounted to 1.01. The molecule further had a fraction unbound at 0.5 ug/ml in data set [3] of 0.17. This molecule also yielded a Drug uptake in data set [4] of 8 pmol/min/mg. The uptake ratio at 1 µM in data set [6] is 3.7. The “Ratio IC50” value in data set [7] was 830.
For the molecule `CC[C@H](C)C(=O)O[C@H]1C[C@H](O)C=C2C=C[C@H](C)[C@H](CC[C@@H](O)C[C@@H](O)CC(=O)O)[C@H]21` [PRAVASTATIN], the values for the uptake ratio at 10 µM in data set [1], in data set [8] and in data set [5] were 32.8, 7 and 1.8, respectively. Also, in data set [6], the uptake ratio at 1 µM turned out to be 13.
With `Cc1ncc2n1-c1ccc(Cl)cc1C(c1ccccc1F)=NC2` [MIDAZOLAM], the figures for the uptake ratio at 10 µM in data set [1], in data set [8] and in data set [5] were 1.1, 1.3 and 0.82, respectively. Moreover, in data set [6], the uptake ratio at 1 µM was 0.9.
Regarding `O=C([O-])C[C@H](O)C[C@H](O)CCn1c(-c2ccc(F)cc2)nc(C(=O)NCc2cccc(F)c2)c1C1CC1.[Na+]`, the figures for the uptake ratio at 10 µM in data set [1], in data set [8] and in data set [5] were 36.4, 1.7 and 7.3, respectively. This molecule returned a logD in data set [2] of 0.51. The same molecule yielded a fraction unbound at 0.5 ug/ml in data set [3] of 0.29. This molecule showed a Drug uptake in data set [4] of 1.5 pmol/min/mg. Moreover, the uptake ratio at 1 µM in data set [6] stood at 34.5. For the same molecule, the “Ratio IC50” value in data set [7] is 4440.
For `Cc1ccc(CNC(=O)c2nn(-c3ccc(F)cc3)c(CC[C@@H](O)C[C@@H](O)CC(=O)O)c2C(C)C)cc1`, the uptake ratio at 10 µM was 5 in data set [1], 2.6 in data set [8] and 3 in data set [5]. In data set [2], this molecule displayed a logD of 0.24. In addition, in data set [3], the fraction unbound at 0.5 ug/ml was 0.051. The molecule further yielded a Drug uptake in data set [4] of 7.8 pmol/min/mg. Also, in data set [6], the uptake ratio at 1 µM stood at 11.1. Further, the “Ratio IC50” value in data set [7] was 810.

By logD is commonly meant the decadic logarithm of the distribution of all forms, ionised or not, between an organic phase and buffer at a given pH. By fraction unbound is commonly meant the share of the substance not bound to proteins or other matrix. Low values mean extensive binding, high ones weak binding.
